In publication PMC6492960 (Oncoimmunology, 2019):

Legend:
[1] = system: splenocytes of immunised HLA-DR4 transgenic mice; test: Epitope mapping, HLA-DR4 transgenic mice; assay type: cell-based, mouse; conditions: Supplementary Figure 3
[2] = system: TCR α and β chain CDR3 of CD4+ CFSE^high and CFSE^low cells; test: TCR α and β CDR3 repertoire diversity of sorted CD4+ CFSE high/low cells; parameters: species or system human; conditions: for Diversity Index (D50) TRA / Diversity Index (D50) TRB: day 10, non-normalised
How it was run: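 CD25-depleted human PBMCs were labelled with 5µM CFSE for 5 min at room temperature and cultured at 1.5-2x10^6/ml with 10μg/ml citrullinated peptide or vehicle. On day 10 they were stained for CD4/CD8 and sorted into CD4+ CFSEhigh and CFSElow populations. RNA then went through RT-PCR, ARM-PCR with human TCR α/β primers, and NGS bulk sequencing. D50 is the percentage of clones accounting for the cumulative 50% of CDR3 counts.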

[3] = system: splenocytes of immunised HLA-DP4 transgenic mice (IFNγ); assay type: cell-based, mouse; conditions: anti-CD4 20 µg/ml, 15 min prior to peptide
How it was run: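 HLA-A2.1/HLA-DP4/hCD4 transgenic mice (8–12 weeks) immunised s.c. at tail base on days 0, 7 and 14 with 25 µg peptide in PBS emulsified with CpG ODN 1826 and MPLA (5 µg each). Spleens taken day 20. Splenocytes (5 × 10^5/well) given anti-CD4 GK1.5 before 10µg/ml peptide; quadruplicate wells, 40 h, 37°C, 5% CO2. LPS positive control. Spots counted automatically.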

[4] = molecular target: HLA-DP4 (HLA-DPA*0103 α chain / HLA-DPB*0401 β chain) (human); test: ELISA
[5] = system: HLA-DP4; conditions: cited from earlier work
[6] = donor BD0008, CD4+ CFSE^High (non-proliferating)
[7] = donor BD0008, CD4+ CFSE^Low (proliferating)
[8] = donor BD0011, CD4+ CFSE^High (non-proliferating)
[9] = donor BD0011, CD4+ CFSE^Low (proliferating)

With “VIGMDVAASEFF-cit-SG [Enolase 241-255 cit]” the “shorter epitope mapping in HLA-DR4 transgenic mice” value (from here on “shorter epitope mapping”) [1] was “consistent with findings in the HLA-DR4 transgenic mice mapping shorter peptide sequences”.
In the case of “cit-SYVTTST-cit-TYSLGSAL-cit-PSTS [Vimentin 28-49 cit]”, the “Diversity Index (D50) TRA” value [2, 6] is reported as 12.8, the “Diversity Index (D50) TRB” value [2, 6] is reported as 17 and the “Diversity Index (D50) TRA” value [2, 7] is reported as 0.4. For the same substance, the “Diversity Index (D50) TRB” value [2, 7] was 0.2, the “TCR clonality of responding CD4 T cells” value ([2]; donor BD0008, compared with non-proliferating CD4 population) was “a bias of TCR Vβ and Vα sequences among CD4+ proliferating cells (CFSE^low)” and the “IFNγ ELISpot response in presence of CD4 blocking antibody” value (from here on “IFNγ ELISpot response in presence”) [3] was “Responses were lost”.
In the case of “non-biotinylated Hepatitis B surface antigen aa 181–193 peptide”, the percent inhibition of the binding of the biotinylated Hepatitis B peptide [4] is reported as 50%.
For NQDFTN-cit-INKLKNS [fibrinogen], the “binding to HLA-DP4 (literature)” value [5] is given as “not to bind to HLA-DP4”.
With “VIGMDVAASEFF-cit-SGKYDLD [Enolase 241-260 cit]” the “IFNγ ELISpot response in presence” value [3] was “Responses were lost”.
In the case of LQYM-cit-ADQAAGGLR [collagen II], the “binding to HLA-DP4 (literature)” value [5] is given as “not to bind to HLA-DP4”.
In the case of “LPNFSSLNL-cit-ETNLDSLPL [Vimentin 415-433 cit]”, the “Diversity Index (D50) TRA” value [2, 8] is reported as 9.9, the “Diversity Index (D50) TRB” value [2, 8] is reported as 5.9 and the “Diversity Index (D50) TRA” value [2, 9] is reported as 0.7. For the same substance, the “Diversity Index (D50) TRB” value [2, 9] was 0.5, the “TCR clonality of responding CD4 T cells” value ([2]; donor BD0011, compared with non-proliferating CD4 population) was “a bias of TCR Vβ and Vα sequences among CD4+ proliferating cells (CFSE^low)” and the “IFNγ ELISpot response in presence” value [3] was “Responses were lost”.
In the case of “cit-SYVTTST-cit-TYSLGS [Vimentin 28-42 cit]”, the “shorter epitope mapping” value [1] is reported as “consistent with findings in the HLA-DR4 transgenic mice mapping shorter peptide sequences”.
In the case of “FSSLNL-cit-ETNLDSL [Vimentin 418-431 cit]”, the “shorter epitope mapping” value [1] is reported as “consistent with findings in the HLA-DR4 transgenic mice mapping shorter peptide sequences”.
